Molecules are shown by their SMILES. Activity calls are given as the source filed them. No cut-off for these calls is given here.

The target of assay [1] is T1, 17-beta-hydroxysteroid dehydrogenase type 1 (Homo sapiens) (UniProt P14061).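 Note: enzyme source was human placental cytosol with tritiated estrone as substrate, 10 min reaction, conversion quantified by HPLC.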
T1 sequence (whole entry): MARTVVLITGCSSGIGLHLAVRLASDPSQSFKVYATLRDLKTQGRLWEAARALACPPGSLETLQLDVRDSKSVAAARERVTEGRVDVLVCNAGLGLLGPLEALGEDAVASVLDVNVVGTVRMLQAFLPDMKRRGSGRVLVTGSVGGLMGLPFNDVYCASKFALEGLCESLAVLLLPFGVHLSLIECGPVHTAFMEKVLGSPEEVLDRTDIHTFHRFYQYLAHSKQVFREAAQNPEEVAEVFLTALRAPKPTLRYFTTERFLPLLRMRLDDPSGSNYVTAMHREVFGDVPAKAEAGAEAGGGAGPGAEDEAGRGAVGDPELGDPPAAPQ
As to conditions: at 1 µM.

In assay [2] the target is T2, 17-beta-hydroxysteroid dehydrogenase type 2 (Homo sapiens) (UniProt P37059).
T2 sequence (whole entry): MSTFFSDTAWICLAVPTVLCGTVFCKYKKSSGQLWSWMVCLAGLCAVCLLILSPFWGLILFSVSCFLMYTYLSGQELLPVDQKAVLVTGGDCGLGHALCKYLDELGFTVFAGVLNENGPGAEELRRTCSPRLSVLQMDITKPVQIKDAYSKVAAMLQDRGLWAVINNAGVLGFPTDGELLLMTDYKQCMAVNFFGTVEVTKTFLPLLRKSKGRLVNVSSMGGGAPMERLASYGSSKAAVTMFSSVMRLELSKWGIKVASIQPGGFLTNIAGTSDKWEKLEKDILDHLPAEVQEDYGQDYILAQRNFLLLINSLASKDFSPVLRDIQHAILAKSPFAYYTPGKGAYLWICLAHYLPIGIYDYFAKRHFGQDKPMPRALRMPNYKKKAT
As to conditions: Placenta, Microsomal, at 1 µM.

The target in assay [3] is T3, 17-beta-hydroxysteroid dehydrogenase type 2 (Homo sapiens, UniProt P37059).
T3 sequence (P37059 whole entry): T2 sequence (whole entry)
The assay is described as follows: Inhibition of 17beta-HSD2 (unknown origin). An outline of the steps: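 Microsomal fraction of human placenta as enzyme source, incubated with tritiated E2, cofactor and inhibitor. Substrate and product separated by HPLC to give percent inhibition. IC50 determined for selected compounds.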

Assay [4] concerns the target T4, Estrogen receptor (Homo sapiens) (UniProt P03372).
T4 sequence (whole entry): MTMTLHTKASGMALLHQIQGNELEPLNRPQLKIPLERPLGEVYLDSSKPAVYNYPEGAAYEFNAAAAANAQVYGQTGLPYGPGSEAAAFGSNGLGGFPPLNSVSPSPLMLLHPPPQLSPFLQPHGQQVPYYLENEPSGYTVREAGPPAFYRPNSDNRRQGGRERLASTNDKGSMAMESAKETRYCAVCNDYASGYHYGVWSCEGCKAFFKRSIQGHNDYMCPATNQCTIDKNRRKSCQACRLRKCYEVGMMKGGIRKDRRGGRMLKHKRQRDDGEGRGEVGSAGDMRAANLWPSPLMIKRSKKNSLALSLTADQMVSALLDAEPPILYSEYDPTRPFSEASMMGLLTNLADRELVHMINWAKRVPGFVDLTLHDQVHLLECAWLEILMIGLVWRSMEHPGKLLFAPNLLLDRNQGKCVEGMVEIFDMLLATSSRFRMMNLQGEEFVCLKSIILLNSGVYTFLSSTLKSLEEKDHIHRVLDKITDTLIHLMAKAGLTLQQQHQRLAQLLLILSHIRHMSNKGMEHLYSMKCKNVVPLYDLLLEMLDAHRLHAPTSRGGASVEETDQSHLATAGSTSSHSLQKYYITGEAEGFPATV
The assay is described as follows: Displacement of [3H]E2 from human recombinant ERalpha after 1 hr by scintillation counting analysis relative to E2. An outline of the steps: (§1)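 Competitive binding assay against ERα and ERβ, with E2 as internal reference.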

The target of assay [5] is Estrogen receptor beta (Homo sapiens) (UniProt Q92731). The assay is described as follows: Displacement of [3H]E2 from human recombinant ERbeta after 1 hr by scintillation counting analysis relative to E2. An outline of the steps: as §1
(Displacement assays read how much labelled ligand stays bound in the presence of the test substance.)

The species named for assay [6] is Homo sapiens. The assay is described as follows: Selectivity ratio of IC50 for 17beta-HSD1 in human placental microsomal fraction to IC50 for 17beta-HSD2 in human placental microsomal fraction. Format: microsomes. As to conditions: Microsome.
The target of assay [7] is T5, Peroxisomal multifunctional enzyme type 2 (Homo sapiens) (UniProt P51659).
T5 sequence (whole entry): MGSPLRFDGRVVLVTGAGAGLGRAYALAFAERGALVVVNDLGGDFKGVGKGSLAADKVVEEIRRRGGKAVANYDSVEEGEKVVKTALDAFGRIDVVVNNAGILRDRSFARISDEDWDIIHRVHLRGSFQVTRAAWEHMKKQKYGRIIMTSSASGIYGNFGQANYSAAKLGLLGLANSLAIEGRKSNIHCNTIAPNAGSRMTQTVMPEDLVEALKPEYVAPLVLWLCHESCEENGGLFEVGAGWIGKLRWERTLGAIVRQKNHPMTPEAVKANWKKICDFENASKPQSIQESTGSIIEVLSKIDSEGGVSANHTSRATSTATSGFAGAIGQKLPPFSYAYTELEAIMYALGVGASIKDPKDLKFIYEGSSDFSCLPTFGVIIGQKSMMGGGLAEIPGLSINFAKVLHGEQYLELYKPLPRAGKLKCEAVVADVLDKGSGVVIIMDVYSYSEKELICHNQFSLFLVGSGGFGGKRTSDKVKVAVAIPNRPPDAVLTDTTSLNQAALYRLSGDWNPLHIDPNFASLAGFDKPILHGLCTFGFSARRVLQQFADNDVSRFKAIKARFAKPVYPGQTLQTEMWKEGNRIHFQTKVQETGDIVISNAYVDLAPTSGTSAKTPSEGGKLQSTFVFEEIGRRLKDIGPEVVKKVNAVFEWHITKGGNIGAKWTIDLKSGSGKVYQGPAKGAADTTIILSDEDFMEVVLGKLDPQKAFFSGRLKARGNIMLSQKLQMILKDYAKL
The assay is described as follows: Inhibition of human recombinant 17beta-HSD4 SDR domain expressed in Escherichia coli using [6,7-3H]E2 as substrate at 1 uM by scintillation counting analysis.

In assay [8] the target is T6, Aldo-keto reductase family 1 member C3 (Homo sapiens) (UniProt P42330).
T6 sequence (whole entry): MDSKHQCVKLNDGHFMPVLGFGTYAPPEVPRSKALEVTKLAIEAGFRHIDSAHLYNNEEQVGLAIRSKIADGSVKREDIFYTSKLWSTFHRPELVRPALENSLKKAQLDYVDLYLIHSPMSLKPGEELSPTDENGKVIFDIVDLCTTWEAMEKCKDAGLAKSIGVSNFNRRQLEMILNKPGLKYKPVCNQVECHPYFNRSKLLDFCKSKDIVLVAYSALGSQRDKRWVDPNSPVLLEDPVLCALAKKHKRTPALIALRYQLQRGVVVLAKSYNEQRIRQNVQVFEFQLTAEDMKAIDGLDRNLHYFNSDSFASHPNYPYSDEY
The assay is described as follows: Inhibition of human recombinant 17beta-HSD5 expressed in Escherichia coli using [1,2,6,7-3H]A-dione as substrate at 1 uM by scintillation counting analysis.

Estrogen receptor beta (Homo sapiens), sequence (Q92731 whole entry): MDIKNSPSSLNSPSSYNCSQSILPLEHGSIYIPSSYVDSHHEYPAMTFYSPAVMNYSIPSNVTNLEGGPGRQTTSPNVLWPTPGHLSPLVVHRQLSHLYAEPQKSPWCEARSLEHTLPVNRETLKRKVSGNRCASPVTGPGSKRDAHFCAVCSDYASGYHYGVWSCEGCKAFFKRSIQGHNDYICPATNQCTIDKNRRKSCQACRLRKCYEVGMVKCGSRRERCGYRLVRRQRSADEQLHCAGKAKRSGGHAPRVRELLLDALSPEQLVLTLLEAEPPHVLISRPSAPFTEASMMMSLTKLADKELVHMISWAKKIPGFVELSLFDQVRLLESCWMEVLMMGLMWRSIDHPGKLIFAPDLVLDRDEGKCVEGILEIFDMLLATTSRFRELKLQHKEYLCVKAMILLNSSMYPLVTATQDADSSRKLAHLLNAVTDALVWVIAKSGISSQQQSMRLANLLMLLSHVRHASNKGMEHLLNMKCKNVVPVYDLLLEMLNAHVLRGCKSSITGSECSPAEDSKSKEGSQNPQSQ

For orientation: inhibition means the change of the read-out against control, counted positive when it falls. As for `CN(CCc1cccc(O)c1)C(=O)c1ccc(-c2cccc(F)c2)s1`, the inhibition came to 12% in assay [1] and 17% in assay [2].
The matching figures for `COc1cccc(CN(C)C(=O)c2ccc(-c3ccc(C#N)cc3)s2)c1`: under 10% and under 10%.
For `CN(CCc1cccc(O)c1)C(=O)c1ccc(-c2ccccc2)s1`, in that order: under 10% and 11%.
`COc1cccc(CN(C)C(=O)c2ccc(-c3ccccc3OC)s2)c1` registered an inhibition in assay [1] of under 10%.
As to `CN(Cc1cccc(O)c1)C(=O)c1ccc(-c2ccccc2O)s1`, the inhibition in assay [1] amounted to 16%; in assay [2] it was 83%.
The IC50 is the point on the concentration scale where inhibition reaches its midpoint. Take `C[C@]12CC[C@@H]3c4ccc(O)cc4CC[C@H]3[C@@H]1CC[C@@]21CCCC(=O)O1`: the IC50 in assay [3] turned out to be 34 nM. This lies in the double-digit nanomolar range.
`Cn1nc(-c2cccc(O)c2)nc1-c1ccc(-c2cccc(O)c2)cc1` came in with a 50% inhibitory concentration (IC50) in assay [3] of 1400 nM.
With `CN(Cc1cccc(O)c1)C(=O)c1cccc(-c2cccc(O)c2)c1`, the figures for the inhibition in assay [1] and in assay [2] were 10% and 60%, respectively.
For the molecule `COc1ccc(-c2cccc(C(=O)N(C)Cc3cccc(OC)c3)c2)cc1`, the inhibition was under 10% in assay [1] and 13% in assay [2].
On to `COc1cccc(-c2ccc(C(=O)N(C)c3cccc(C)c3)s2)c1`, for which the RBA in assay [4] and in assay [5] was under 0.1% each time. For the same molecule, the inhibition is under 10% in assay [1] and 87% in assay [2]. The Ratio IC50 in assay [6] amounted to 55.
`Cc1cccc(N(C)C(=O)c2ccc(-c3cccc(O)c3)s2)c1`: the RBA in assay [4] and in assay [5] was under 0.1% in each case. The inhibition in assay [1] turned out to be 24%; in assay [2] it was 71%. Further, the Ratio IC50 in assay [6] amounted to 11.
Consider `COc1cccc(N(C)C(=O)c2ccc(-c3c(F)ccc(OC)c3F)s2)c1`, for which the RBA in assay [4] and in assay [5] was under 0.1% throughout.
With `COc1cccc(CCN(C)C(=O)c2ccc(-c3cccc(OC)c3)s2)c1`, the results for the inhibition in assay [1] and in assay [2] were under 10% and 31%, respectively.
With `COc1cccc(-c2cccc(C(=O)N(C)c3cccc(OC)c3)c2)c1`, the results for the inhibition in assay [1] and in assay [2] were under 10% and 64%, respectively.
With `COc1cccc(CN(C)C(=O)c2ccc(-c3cccc(OC)c3)s2)c1`, the inhibition in assay [1] is under 10%; in assay [2], 63%.
Consider `COc1cccc(-c2ccc(C(=O)N(C)c3cccc(-c4ccccc4)c3)s2)c1`, for which the RBA in assay [4] and in assay [5] was under 0.1% in each case. The inhibition in assay [1] was 50%; in assay [2], 83%. The Ratio IC50 in assay [6] was found to be 8.
Take `CN1C(=O)C[C@@H](c2ccccc2)[C@H]1[C@H](O)c1ccc(-c2cccnc2)s1`: the inhibition entry in assay [7] was “inactive”. Besides, the inhibition in assay [8] amounted to 88%.
For `COc1cccc(N(C)C(=O)c2ccc(-c3ccc(F)c(OC)c3)s2)c1`, the inhibition in assay [1] is 17%; in assay [2], 66%.
As for `COc1ccc(-c2ccc(C(=O)N(C)c3cccc(OC)c3)s2)cc1`, the RBA in assay [4] and in assay [5] was under 0.1% in each case.
`COc1cccc(CCN(C)C(=O)c2ccc(-c3cccc(F)c3)s2)c1`: the inhibition in assay [1] and in assay [2] was under 10% in each case.
Consider `CN(Cc1cccc(O)c1)C(=O)c1ccc(-c2cccc(O)c2)s1`, for which the results for the inhibition in assay [1] and in assay [2] were 21% and 70%, respectively. The Ratio IC50 in assay [6] was determined as 14.
With `COc1cccc(N(C)C(=O)c2ccc(-c3ccccc3)s2)c1`, the RBA in assay [4] and in assay [5] was under 0.1% each time. Further, the values for the inhibition in assay [1] and in assay [2] were 24% and 82%, respectively. The Ratio IC50 in assay [6] was found to be 21.
For `COc1cccc(N(C)C(=O)c2ccc(-c3cccc(SC)c3)s2)c1`, the RBA in assay [4] and in assay [5] was under 0.1% in each case.
With `COc1cccc(CCN(C)C(=O)c2ccc(-c3ccccc3)s2)c1`, the inhibition in assay [1] turned out to be 11%; in assay [2] it was 18%.
With `COc1cccc(N(C)C(=O)c2ccc(-c3cccc(C)c3)s2)c1`, the RBA in assay [4] and in assay [5] was under 0.1% each time.
`COc1cccc(N(C)C(=O)c2ccc(-c3cccc(C)c3F)s2)c1`: the RBA in assay [4] and in assay [5] was under 0.1% throughout.
As to `COc1cccc(-c2ccc(C(=O)N(C)c3cccc(C)c3)s2)c1F`, the RBA in assay [4] and in assay [5] was under 0.1% in each case.
With `CN(Cc1cccc(O)c1)C(=O)c1ccc(-c2cccc(F)c2)s1`, the inhibition was 20% in assay [1] and 71% in assay [2].
The matching figures for `COc1ccc(N(C)C(=O)c2ccc(-c3cccc(OC)c3F)s2)cc1`: 18% and 49%.
Consider `COc1cccc(N(C)C(=O)c2ccc(-c3ccc(OC)cc3OC)s2)c1`, for which the RBA in assay [4] and in assay [5] was under 0.1% throughout. For the same molecule, the inhibition in assay [1] was found to be 30%; in assay [2] it was 77%. In addition, the Ratio IC50 in assay [6] worked out at 6.
Turning to `CN(CCc1cccc(O)c1)C(=O)c1ccc(-c2cccc(O)c2)s1`, the inhibition is 23% in assay [1] and 37% in assay [2].
As to `COc1cccc(-c2ccc(C(=O)N(C)c3cccc(C(F)(F)F)c3)s2)c1`, the RBA in assay [4] and in assay [5] was under 0.1% throughout. The results for the inhibition in assay [1] and in assay [2] were 13% and 75%, respectively. The Ratio IC50 in assay [6] is 17.
As for `COc1cccc(-c2ccc(C(=O)N(C)c3cccc(OC)c3)s2)c1`, the RBA in assay [4] and in assay [5] was under 0.1% each time.

These data come from ChEMBL document CHEMBL2321834 (J Med Chem, 2013).
